For test [1], the target named is T1, Cruzipain (Trypanosoma cruzi, UniProt P25779). The test is described as follows: Inhibition of Trypanosoma cruzi cruzain by quantitative high throughput screening. Put shortly:
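1536-well qHTS in 100 mM acetate pH 5.5 with 5 mM DTT, 4 μL final volume. Two conditions: 0.01% Triton X-100 with 1.5 nM cruzain, or 0.00005% Triton with 3 nM cruzain. Seven compound concentrations from 57.5 μM to 3.7 nM, preincubated 15 min at room temperature. Then 2 μM Z-Phe-Arg-AMC added. Fluorescence (ex 340/em 450) read kinetically over 60 s. Initial-rate data fitted to a four-parameter Hill equation.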

The nature of test [2]: Inhibition of Beta-lactamase AmpC by quantitative high throughput screening.
Test [3] deals with T1, Cruzipain. The test is described as follows: Inhibition of Trypanosoma cruzi cruzain by Flexstation microplate spectrofluorimetry. The essentials: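 Secondary 96-well assay: 0.4 nM cruzain in 0.1 M sodium acetate pH 5.5, 5 mM DTT, with or without 0.01% Triton X-100. Compound from 200x DMSO stock preincubated with enzyme 15 min. Reaction started with Z-Phe-Arg-AMC at 2.5 μM final (Km 2 μM) and followed for 5 min. Percent inhibition taken from initial rates versus a DMSO control. Each assay run at least twice.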

T1 sequence (P25779 whole entry): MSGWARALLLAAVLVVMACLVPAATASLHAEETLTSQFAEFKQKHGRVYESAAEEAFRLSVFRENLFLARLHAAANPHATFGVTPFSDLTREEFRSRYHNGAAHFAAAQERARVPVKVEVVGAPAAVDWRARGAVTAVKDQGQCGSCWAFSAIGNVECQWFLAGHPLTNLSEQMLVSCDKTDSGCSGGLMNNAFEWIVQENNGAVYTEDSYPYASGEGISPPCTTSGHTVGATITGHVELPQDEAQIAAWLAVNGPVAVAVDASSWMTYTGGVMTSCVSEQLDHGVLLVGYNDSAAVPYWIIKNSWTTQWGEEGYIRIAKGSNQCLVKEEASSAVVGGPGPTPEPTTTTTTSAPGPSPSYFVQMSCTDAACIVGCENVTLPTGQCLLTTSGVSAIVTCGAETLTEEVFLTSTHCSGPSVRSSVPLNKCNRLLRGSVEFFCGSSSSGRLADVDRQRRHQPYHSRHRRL

The term IC50 denotes the concentration at which inhibition is half-maximal. A lower IC50 goes with greater potency in that assay. On to `C=CCNC(=O)c1cc([N+](=O)[O-])cc2c(=O)[nH]c(Nc3ccc(Cl)c(Cl)c3)nc12`, for which the IC50 against Cruzipain [1] was above 60 µM; in test [2] it was 2 µM.

Consider `CCCCC/C=C\C/C=C\C/C=C\C/C=C\CCCC(=O)Nc1ccc(O)cc1`, for which the IC50 against Cruzipain [1] was above 60 µM; on Cruzipain [3], 30 µM; in test [2] it was 10 µM.

On to `COc1ccc(/C=N/NC(=O)c2ccc(Br)cc2)cc1Cn1cc(Cl)cn1`, for which the IC50 against Cruzipain [3] amounted to 12 µM.

As for `Cc1ccc(C(=O)Nc2nc(-c3cc(Cl)sc3Cl)cs2)cc1`, the IC50 against Cruzipain [3] was 12 µM.

At Cruzipain [3], `CCN(Cc1ccccc1)c1nc2c(S(=O)(=O)c3ccccc3)nnn2c2ccc(Cl)cc12` came in with an IC50 of 12 µM.

Regarding `Cc1cc(NC(=O)c2cc(CC(C)C)on2)no1`, the IC50 against Cruzipain [1] was above 60 µM; at Cruzipain [3] it was 120 µM; in test [2], 4 µM.

For the compound `C=C(C)CSc1cc(N)c(C#N)c(-c2ccc(C)cc2)c1C#N`, the IC50 is above 60 µM against Cruzipain [1], 12 µM against Cruzipain [3] and 6 µM in test [2].

In the case of `O=C(CSCc1ccc(Cl)cc1)c1ccco1`, the figures for the IC50 (on Cruzipain [1]; on Cruzipain [3]; in test [2]) were above 60 µM, 120 µM and 10 µM, respectively.

As to `O=C(CSc1nnc(-c2ccccc2)o1)N1CCN(c2ccccc2)CC1`, the IC50 at Cruzipain [1] was above 60 µM; against Cruzipain [3], 30 µM; in test [2], 13 µM.

As for `O=C(Nc1ccc(/N=N/c2ccccc2)cc1)c1cccc(Cl)c1`, half-maximal inhibition at Cruzipain [3] (IC50) required 12 µM.

On to `Cc1cc(=O)oc2cc(OCC#N)ccc12`, for which the IC50 on Cruzipain [1] was above 60 µM; at Cruzipain [3] it was above 120 µM; in test [2], 4 µM.

The compound `O=C(Nc1nc(-c2cccc(Br)c2)cs1)Oc1ccccc1` had an IC50 against Cruzipain [3] of 30 µM.

Regarding `Oc1cc(-c2ccc(Cl)c(Cl)c2)[nH]n1`, the values for the IC50 (on Cruzipain [1]; on Cruzipain [3]; in test [2]) were above 60 µM, 12 µM and 13 µM, respectively.

Consider `c1ccc(-c2cc3c(NCC4COc5ccccc5O4)ncnc3s2)cc1` (configuration not stated), for which, on Cruzipain [3], it took 12 µM to reach half-maximal inhibition (IC50).

For `O=C(Nc1nc(-c2ccc(S(=O)(=O)N3CCCCCC3)cc2)cs1)c1cccs1`, the IC50 was above 60 µM against Cruzipain [1], 12 µM on Cruzipain [3] and 8 µM in test [2].

`O=C(c1ccc(OCCN2CCCCC2)cc1)c1c(-c2ccc(O)cc2)sc2cc(O)ccc12` [RALOXIFENE]: the results for the IC50 (at Cruzipain [1]; in test [2]) were above 60 µM and 5 µM, respectively.

As for `CCSc1nnc(NC(=O)c2ccc(Br)s2)s1`, the IC50 is above 60 µM against Cruzipain [1], 12 µM on Cruzipain [3] and 10 µM in test [2].

Turning to `Cc1cc(NC(=O)Cc2cccs2)no1`, the IC50 was above 60 µM at Cruzipain [1], 30 µM on Cruzipain [3] and 13 µM in test [2].

For `NC(=O)SCC(=O)Nc1cccc(Cl)c1`, the figures for the IC50 (on Cruzipain [1]; against Cruzipain [3]; in test [2]) were above 60 µM, above 120 µM and 8 µM, respectively.

In the case of `Cc1ccc(NC(=O)CSC(N)=O)cc1Cl`, the IC50 at Cruzipain [1] was above 60 µM; at Cruzipain [3], above 120 µM; in test [2], 13 µM.

In the case of `COc1ccc(C(=O)Nc2nncs2)c(OC)c1`, the IC50 on Cruzipain [1] was above 60 µM; on Cruzipain [3], above 120 µM; in test [2] it was 4 µM.

For the compound `O=c1c(O)c(-c2ccc(O)c(O)c2)oc2cc(O)ccc12` [FISETIN], the results for the IC50 (on Cruzipain [1]; against Cruzipain [3]; in test [2]) were above 60 µM, 30 µM and 13 µM, respectively.

In the case of `O=C(COC(=O)c1cccc(Oc2ccccc2)c1)Nc1nnc(-c2ccccc2)o1`, the IC50 was above 60 µM against Cruzipain [1], 12 µM at Cruzipain [3] and 16 µM in test [2].

Consider `O=C(COC(=O)c1cc(-c2ccco2)nc2ccccc12)NCc1ccc2c(c1)OCO2`, for which the half-inhibitory concentration (IC50) is above 60 µM on Cruzipain [1], 30 µM against Cruzipain [3] and 13 µM in test [2].

Consider `O=C(CS[n+]1cc(-c2ccc(F)cc2)cs1)NC(=O)NCc1ccco1`, for which the concentration for half-maximal inhibition (IC50) was above 60 µM at Cruzipain [1], 60 µM against Cruzipain [3] and 3 µM in test [2].

In the case of `CCCCCCNC(=O)Nc1ccc(S(=O)(=O)Nc2ccc(CCNC[C@H](O)COc3ccc(O)cc3)cc2)cc1` [L-755507], the IC50 was above 60 µM on Cruzipain [1] and 12 µM at Cruzipain [3].

For the compound `COC(=O)c1ccc(-c2nc(-c3ccc(Br)o3)no2)cc1`, the half-inhibitory concentration (IC50) on Cruzipain [1] is above 60 µM; at Cruzipain [3], 30 µM; in test [2], 4 µM.

For the compound `N#Cc1c(-c2ccccc2)cc(-c2ccco2)c(C#N)c1N`, the IC50 is above 60 µM on Cruzipain [1], 12 µM against Cruzipain [3] and 6 µM in test [2].

`CCn1ccnc1C(O)c1cccc(OC)c1OC` (configuration not stated): the IC50 against Cruzipain [1] is above 60 µM; at Cruzipain [3], above 120 µM; in test [2], 4 µM.

Regarding `Cn1cnnc1SCC(=O)Nc1sc2c(c1C(N)=O)CCC2`, the IC50 is above 60 µM on Cruzipain [1], 120 µM on Cruzipain [3] and 10 µM in test [2].

Take `O=C(Nc1nc(-c2cccs2)cs1)c1ccc(S(=O)(=O)N2CCCC2)cc1`: the IC50 at Cruzipain [1] is above 60 µM; against Cruzipain [3] it was 12 µM; in test [2], 13 µM.

For `O=C(c1ccccc1)c1cn(CC(=O)N2CCCC2)c2ccccc12`, the half-inhibitory concentration (IC50) against Cruzipain [1] was above 60 µM; on Cruzipain [3], 120 µM; in test [2] it was 4 µM.

`Cc1cccc(NS(=O)(=O)c2ccc(C)c(C(=O)OCC(=O)Nc3cc(C)on3)c2)c1`: the IC50 at Cruzipain [1] is above 60 µM; at Cruzipain [3] it was 30 µM; in test [2], 10 µM.

Regarding `Cc1sc(NC(=S)NC(=O)C2CCCCC2)c(C(N)=O)c1C`, the midpoint of inhibition at Cruzipain [3], the IC50, lay at 12 µM.

Regarding `CCc1ccc(C(=O)CSC2=C(C#N)C(c3ccco3)C(C(C)=O)=C(C)N2)cc1` (configuration not stated), the IC50 was above 60 µM against Cruzipain [1], 30 µM against Cruzipain [3] and 13 µM in test [2].

As to `Cc1ccc(Cl)cc1NC(=O)CCC(=O)Nc1cc(Cl)ccc1C`, it took 12 µM to reach half-maximal inhibition on Cruzipain [3] (IC50).

As for `Cc1ccc(-c2csc(NC(=O)c3ccno3)n2)cc1`, the half-inhibitory concentration (IC50) was above 60 µM at Cruzipain [1], above 120 µM against Cruzipain [3] and 8 µM in test [2].

With `Cn1c(C(C#N)C(=O)c2sc3ccccc3c2Cl)nc2ccccc21` (configuration not stated), the results for the half-maximal inhibitory concentration (IC50) (at Cruzipain [1]; against Cruzipain [3]; in test [2]) were above 60 µM, 12 µM and 13 µM, respectively.

Compound `COc1ccc(S(=O)(=O)Nc2nc3ccccc3nc2NCc2ccc3c(c2)OCO3)cc1` yielded a half-maximal inhibitory concentration (IC50) against Cruzipain [3] of 12 µM. This counts as double-digit micromolar.

As to `O=[N+]([O-])c1ccccc1S(=O)(=O)NC[C@H]1CC[C@H](CNCC2CCc3ccccc3C2)CC1` (some centres not stated), the figures for the IC50 (at Cruzipain [1]; against Cruzipain [3]; in test [2]) were above 60 µM, above 120 µM and 13 µM, respectively.

With `O=C(Cn1c(=O)oc2ccccc21)Nc1oc(-c2ccccc2)c(-c2ccccc2)c1O`, the IC50 is above 60 µM against Cruzipain [1], 12 µM on Cruzipain [3] and 13 µM in test [2].

The values are drawn from ChEMBL document CHEMBL1156758, “Quantitative analyses of aggregation, autofluorescence, and reactivity artifacts in a screen for inhibitors of a thiol protease” (J Med Chem, 2010).
